Source: ChEMBL document CHEMBL4261600 (Eur J Med Chem, 2018)

Assays:
[1] = tested on: Epidermal growth factor receptor (Homo sapiens), P00533 [L858R,T790M]; experiment: Binding affinity to human partial length EGFR L858R/T790M double mutant (R669 to V1011 residues) expressed in mammalian expression system assessed as remaining unbound target protein level at 1000 nM by Kinomescan method relative to control
Method in brief: (§1)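 KINOMEscan competition-binding profiling across the panel of 468 kinases and mutants, with inhibitor tested at 1 μM. Binding is expressed as percent of control, with DMSO as the reference control.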

[2] = tested on: Receptor-type tyrosine-protein kinase FLT3 (Homo sapiens), P36888 [R834Q]; experiment: Binding affinity to human partial length FLT3 R834Q mutant (V592 to Y969 residues) expressed in mammalian expression system assessed as remaining unbound target protein level at 1000 nM by Kinomescan method relative to control; method in brief: as §1
[3] = tested on: Hepatocyte growth factor receptor (Homo sapiens), P08581 [M1250T]; experiment: Binding affinity to human partial length MET M1250T mutant (D1010 to S1367 residues) expressed in bacterial expression system assessed as remaining unbound target protein level at 1000 nM by Kinomescan method relative to control; method in brief: as §1
U-937 = experiment: Antiproliferative activity against human U937 cells after 72 hrs by Celltiter-Glo assay; type: functional; conditions: U-937, 72 h
Method in brief: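 Cells seeded at 3000/well in 96-well plates, exposed to serially diluted compound for 72 h at 37 °C, 5% CO2. Viability read by CellTiter-Glo luminescence and normalized to DMSO control. GI50 derived from curve fit, mean of three independent measurements. Culture media: DMEM/10% FBS for adherent lines; IMDM for MV4-11 and MEC-1/2; RPMI 1640 for suspension lines and CHL.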

[4] = biological target: Mitogen-activated protein kinase kinase kinase 9 (Homo sapiens) (UniProt P80192); experiment: Binding affinity to wild-type human partial length MLK1 (V88 to W426 residues) expressed in bacterial expression system assessed as remaining unbound target protein level at 1000 nM by Kinomescan method relative to control
Method in brief: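 KINOMEscan binding panel of 468 kinases/mutants. Inhibitor was tested at a single concentration of 1 μM. Binding is reported as percent of control, defined relative to a DMSO control.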

Canis familiaris = experiment: Oral bioavailability in beagle dog at 10 mg/kg by LC-MS/MS analysis; type: ADME, organism-based, Canis lupus familiaris; conditions: in vivo
[5] = biological target: BMP-2-inducible protein kinase (Homo sapiens) (UniProt Q9NSY1); experiment: Binding affinity to wild-type human partial length BIKE (S34 to N329 residues) expressed in bacterial expression system assessed as remaining unbound target protein level at 1000 nM by Kinomescan method relative to control
Method in brief: (§2)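 Profiled in a KINOMEscan binding panel with the inhibitor at a single concentration of 1 μM. Binding to each kinase was read out as percent of control, relative to a DMSO control. Strong binders were defined as those with a percent control value below 1.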

[6] = biological target: Atypical kinase COQ8B, mitochondrial (Homo sapiens) (UniProt Q96D53); experiment: Binding affinity to wild-type human full length ADCK4 (M1 to S544 residues) expressed in bacterial expression system assessed as remaining unbound target protein level at 1000 nM by Kinomescan method relative to control
Method in brief: (§3)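 Single-point competition binding screen across a panel of 468 kinases and mutants, with the inhibitor at 1 μM. Binding is read out as percent of a DMSO control, and targets below 1 percent control were classed as strong binders.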

[7] = biological target: G protein-coupled receptor kinase 3 (Homo sapiens) (UniProt P35626); experiment: Binding affinity to wild-type human full length GRK3 (M1 to L688 residues) expressed in mammalian expression system assessed as remaining unbound target protein level at 1000 nM by Kinomescan method relative to control
Method in brief: (§4)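 KINOMEscan competition binding profile across a panel of 468 kinases and mutants, with the inhibitor tested at a single concentration of 1 μM. Binding is reported as percent of control, meaning signal relative to a DMSO control.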

[8] = biological target: Cytoplasmic tyrosine-protein kinase BMX (Homo sapiens) (UniProt P51813); experiment: Binding affinity to wild-type human full length BMX (M1 to H675 residues) expressed in bacterial expression system assessed as remaining unbound target protein level at 1000 nM by Kinomescan method relative to control; method in brief: as §3
[9] = biological target: Receptor-type tyrosine-protein kinase FLT3 (Homo sapiens) (UniProt P36888); experiment: Binding affinity to wild-type human partial length autoinhibited FLT3 (H564 to Y969 residues) expressed in mammalian expression system assessed as remaining unbound target protein level at 1000 nM by Kinomescan method relative to control
[10] = biological target: Phosphatidylinositol 4-phosphate 5-kinase type-1 gamma (Homo sapiens) (UniProt O60331); experiment: Binding affinity to wild-type human partial length PIP5K1C (M1 to T668 residues) expressed in mammalian expression system assessed as remaining unbound target protein level at 1000 nM by Kinomescan method relative to control
[11] = biological target: Cyclin-dependent kinase-like 2 (Homo sapiens) (UniProt Q92772); experiment: Binding affinity to wild-type human partial length CDKL2 (M1 to D327 residues) expressed in bacterial expression system assessed as remaining unbound target protein level at 1000 nM by Kinomescan method relative to control; method in brief: as §4
[12] = biological target: NUAK family SNF1-like kinase 1 (Homo sapiens) (UniProt O60285); experiment: Binding affinity to wild-type human partial length ARK5 (E25 to I332 residues) expressed in bacterial expression system assessed as remaining unbound target protein level at 1000 nM by Kinomescan method relative to control; method in brief: as §2
[13] = tested on: Mast/stem cell growth factor receptor Kit (Homo sapiens), P10721 [V559D,V654A]; experiment: Binding affinity to human partial length KIT V559D/V654A double mutant (Y545 to D952 residues) expressed in bacterial expression system assessed as remaining unbound target protein level at 1000 nM by Kinomescan method relative to control; method in brief: as §1
[14] = tested on: Phosphatidylinositol 4,5-bisphosphate 3-kinase catalytic subunit alpha isoform (Homo sapiens), P42336 [H1047Y]; experiment: Binding affinity to human partial length PIK3CA H1047Y mutant (R108 to N1068 residues) expressed in mammalian expression system assessed as remaining unbound target protein level at 1000 nM by Kinomescan method relative to control; method in brief: as §1
[15] = biological target: Protein-tyrosine kinase 2-beta (Homo sapiens) (UniProt Q14289); experiment: Binding affinity to wild-type human full length PYK2 (M1 to E967 residues) expressed in bacterial expression system assessed as remaining unbound target protein level at 1000 nM by Kinomescan method relative to control; method in brief: as §2
[16] = tested on: Mast/stem cell growth factor receptor Kit (Homo sapiens), P10721 [A829P]; experiment: Binding affinity to human partial length KIT A829P mutant (I571 to D952 residues) expressed in mammalian expression system assessed as remaining unbound target protein level at 1000 nM by Kinomescan method relative to control; method in brief: as §1
[17] = MRT (0 to t) in Sprague-Dawley rat at 3 mg/kg, iv by LC-MS/MS analysis; type: ADME, organism-based; conditions: in vivo
[18] = biological target: Platelet-derived growth factor receptor alpha (Homo sapiens) (UniProt P16234); experiment: Binding affinity to wild-type human partial length PDGFRA (V575 to D1002 residues) expressed in mammalian expression system assessed as remaining unbound target protein level at 1000 nM by Kinomescan method relative to control
Platelet-derived growth factor receptor alpha (Homo sapiens), sequence (P16234 whole entry, the tested form may be a part): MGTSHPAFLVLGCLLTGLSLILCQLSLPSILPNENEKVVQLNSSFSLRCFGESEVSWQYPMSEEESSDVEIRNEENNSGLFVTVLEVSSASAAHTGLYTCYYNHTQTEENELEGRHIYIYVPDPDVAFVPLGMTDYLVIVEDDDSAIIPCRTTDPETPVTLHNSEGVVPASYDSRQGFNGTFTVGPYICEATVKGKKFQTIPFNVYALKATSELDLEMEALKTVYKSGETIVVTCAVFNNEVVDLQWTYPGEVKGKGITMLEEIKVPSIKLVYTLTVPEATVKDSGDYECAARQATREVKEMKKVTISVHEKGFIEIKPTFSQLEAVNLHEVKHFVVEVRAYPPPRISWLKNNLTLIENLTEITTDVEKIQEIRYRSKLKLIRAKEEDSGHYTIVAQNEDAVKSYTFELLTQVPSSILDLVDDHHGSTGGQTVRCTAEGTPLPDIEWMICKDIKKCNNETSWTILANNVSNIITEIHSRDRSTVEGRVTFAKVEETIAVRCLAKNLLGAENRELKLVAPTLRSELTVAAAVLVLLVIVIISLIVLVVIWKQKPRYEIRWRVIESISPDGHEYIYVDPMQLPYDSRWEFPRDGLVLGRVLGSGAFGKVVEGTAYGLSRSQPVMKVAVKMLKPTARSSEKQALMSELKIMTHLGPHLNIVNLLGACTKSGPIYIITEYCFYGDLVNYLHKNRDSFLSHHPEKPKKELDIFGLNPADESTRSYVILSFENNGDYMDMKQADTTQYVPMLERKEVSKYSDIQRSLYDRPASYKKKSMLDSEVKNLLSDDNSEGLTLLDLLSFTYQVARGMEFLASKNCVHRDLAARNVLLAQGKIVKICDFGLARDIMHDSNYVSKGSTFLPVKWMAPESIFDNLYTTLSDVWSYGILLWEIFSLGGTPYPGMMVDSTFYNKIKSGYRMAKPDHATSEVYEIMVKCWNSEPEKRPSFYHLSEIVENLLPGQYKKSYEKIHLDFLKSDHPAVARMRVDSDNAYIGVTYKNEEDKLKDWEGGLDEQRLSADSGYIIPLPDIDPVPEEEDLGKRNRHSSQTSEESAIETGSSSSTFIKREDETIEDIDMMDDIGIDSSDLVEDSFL

Phosphatidylinositol 4-phosphate 5-kinase type-1 gamma (Homo sapiens), sequence (O60331 whole entry, the tested form may be a part): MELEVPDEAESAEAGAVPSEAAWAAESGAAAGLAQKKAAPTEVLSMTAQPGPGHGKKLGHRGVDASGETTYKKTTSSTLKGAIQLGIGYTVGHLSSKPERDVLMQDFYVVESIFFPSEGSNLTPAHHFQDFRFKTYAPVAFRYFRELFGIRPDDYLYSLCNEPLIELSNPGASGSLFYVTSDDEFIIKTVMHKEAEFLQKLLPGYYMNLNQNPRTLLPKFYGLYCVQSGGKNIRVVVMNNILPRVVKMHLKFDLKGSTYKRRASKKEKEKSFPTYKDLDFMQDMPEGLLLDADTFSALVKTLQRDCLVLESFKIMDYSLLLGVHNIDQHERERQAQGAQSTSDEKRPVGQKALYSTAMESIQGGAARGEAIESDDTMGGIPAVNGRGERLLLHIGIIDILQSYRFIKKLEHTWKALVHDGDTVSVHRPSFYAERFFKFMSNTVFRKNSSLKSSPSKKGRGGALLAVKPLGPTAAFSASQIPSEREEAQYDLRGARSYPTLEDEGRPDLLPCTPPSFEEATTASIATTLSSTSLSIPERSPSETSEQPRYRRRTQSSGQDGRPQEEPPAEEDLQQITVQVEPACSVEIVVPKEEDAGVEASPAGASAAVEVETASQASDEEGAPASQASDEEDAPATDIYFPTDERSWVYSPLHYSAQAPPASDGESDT
Protein-tyrosine kinase 2-beta (Homo sapiens), sequence (Q14289 whole entry, looked up, the tested form may be a part): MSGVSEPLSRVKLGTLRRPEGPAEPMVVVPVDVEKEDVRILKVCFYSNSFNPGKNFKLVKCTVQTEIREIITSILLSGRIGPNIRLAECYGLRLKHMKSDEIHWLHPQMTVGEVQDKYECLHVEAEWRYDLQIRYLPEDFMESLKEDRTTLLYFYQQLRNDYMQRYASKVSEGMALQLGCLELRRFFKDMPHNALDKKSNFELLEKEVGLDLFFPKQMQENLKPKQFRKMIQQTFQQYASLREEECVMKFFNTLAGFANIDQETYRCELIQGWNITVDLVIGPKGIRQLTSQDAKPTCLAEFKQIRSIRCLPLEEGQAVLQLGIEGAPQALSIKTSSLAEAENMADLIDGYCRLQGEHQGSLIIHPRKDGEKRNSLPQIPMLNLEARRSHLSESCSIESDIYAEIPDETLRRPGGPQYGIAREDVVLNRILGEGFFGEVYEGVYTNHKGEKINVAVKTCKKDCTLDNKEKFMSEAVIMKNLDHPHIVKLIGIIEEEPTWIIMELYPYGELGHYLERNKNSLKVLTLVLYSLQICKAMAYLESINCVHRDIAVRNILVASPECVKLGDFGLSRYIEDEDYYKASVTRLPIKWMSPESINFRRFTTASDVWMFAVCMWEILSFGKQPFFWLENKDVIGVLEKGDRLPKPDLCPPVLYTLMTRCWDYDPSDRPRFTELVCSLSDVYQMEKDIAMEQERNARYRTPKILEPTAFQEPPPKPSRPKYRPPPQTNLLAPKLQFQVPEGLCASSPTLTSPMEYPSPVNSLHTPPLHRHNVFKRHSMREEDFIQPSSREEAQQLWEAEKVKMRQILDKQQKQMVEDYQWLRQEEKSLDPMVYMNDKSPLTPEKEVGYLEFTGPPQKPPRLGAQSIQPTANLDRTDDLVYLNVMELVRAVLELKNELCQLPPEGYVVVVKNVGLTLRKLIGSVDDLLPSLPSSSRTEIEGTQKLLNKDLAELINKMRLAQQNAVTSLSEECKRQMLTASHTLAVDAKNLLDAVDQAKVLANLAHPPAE
BMP-2-inducible protein kinase (Homo sapiens), sequence (Q9NSY1 whole entry, looked up, the tested form may be a part): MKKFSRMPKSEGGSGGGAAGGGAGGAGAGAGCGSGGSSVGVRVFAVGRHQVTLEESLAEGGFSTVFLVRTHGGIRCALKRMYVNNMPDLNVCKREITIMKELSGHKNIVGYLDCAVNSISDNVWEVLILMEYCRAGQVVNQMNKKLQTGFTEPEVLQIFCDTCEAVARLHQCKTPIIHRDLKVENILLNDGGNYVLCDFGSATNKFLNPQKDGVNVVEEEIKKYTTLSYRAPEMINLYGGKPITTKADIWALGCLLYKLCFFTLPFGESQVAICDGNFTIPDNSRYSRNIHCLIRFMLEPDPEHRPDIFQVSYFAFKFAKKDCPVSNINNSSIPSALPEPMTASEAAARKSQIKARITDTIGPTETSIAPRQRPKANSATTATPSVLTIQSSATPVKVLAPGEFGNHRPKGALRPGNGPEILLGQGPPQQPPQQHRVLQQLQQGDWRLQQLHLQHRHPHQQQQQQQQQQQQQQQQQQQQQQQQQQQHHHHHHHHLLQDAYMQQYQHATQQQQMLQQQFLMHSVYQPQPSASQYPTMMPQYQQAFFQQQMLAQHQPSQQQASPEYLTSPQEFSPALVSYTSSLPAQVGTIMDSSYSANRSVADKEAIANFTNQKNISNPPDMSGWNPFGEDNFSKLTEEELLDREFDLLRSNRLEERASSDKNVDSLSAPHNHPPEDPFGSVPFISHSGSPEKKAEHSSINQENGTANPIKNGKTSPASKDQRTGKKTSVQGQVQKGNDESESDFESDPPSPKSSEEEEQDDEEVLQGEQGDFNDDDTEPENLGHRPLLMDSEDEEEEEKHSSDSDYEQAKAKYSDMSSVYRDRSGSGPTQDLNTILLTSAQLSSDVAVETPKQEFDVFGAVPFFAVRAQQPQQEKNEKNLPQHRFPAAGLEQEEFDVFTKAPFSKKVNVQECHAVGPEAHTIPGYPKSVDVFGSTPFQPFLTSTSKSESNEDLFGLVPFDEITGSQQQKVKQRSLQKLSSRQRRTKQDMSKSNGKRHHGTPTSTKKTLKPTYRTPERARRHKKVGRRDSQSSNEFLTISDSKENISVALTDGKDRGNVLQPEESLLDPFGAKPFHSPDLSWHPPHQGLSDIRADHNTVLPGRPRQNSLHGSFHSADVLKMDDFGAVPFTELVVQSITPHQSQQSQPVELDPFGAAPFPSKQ
Cyclin-dependent kinase-like 2 (Homo sapiens), sequence (Q92772 whole entry, the tested form may be a part): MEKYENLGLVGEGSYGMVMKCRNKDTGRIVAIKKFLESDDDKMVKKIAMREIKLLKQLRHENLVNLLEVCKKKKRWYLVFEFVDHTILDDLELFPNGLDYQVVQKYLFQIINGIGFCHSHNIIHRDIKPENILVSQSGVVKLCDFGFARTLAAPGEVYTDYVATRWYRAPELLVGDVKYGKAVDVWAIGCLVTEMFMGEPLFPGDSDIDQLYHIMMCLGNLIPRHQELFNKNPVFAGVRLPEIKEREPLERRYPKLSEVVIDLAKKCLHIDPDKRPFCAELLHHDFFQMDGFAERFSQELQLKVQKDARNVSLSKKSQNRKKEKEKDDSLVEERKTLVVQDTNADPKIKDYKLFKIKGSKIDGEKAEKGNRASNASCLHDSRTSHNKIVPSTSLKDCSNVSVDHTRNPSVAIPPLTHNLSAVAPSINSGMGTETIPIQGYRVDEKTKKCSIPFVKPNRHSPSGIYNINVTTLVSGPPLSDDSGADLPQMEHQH
NUAK family SNF1-like kinase 1 (Homo sapiens), sequence (O60285 whole entry, the tested form may be a part): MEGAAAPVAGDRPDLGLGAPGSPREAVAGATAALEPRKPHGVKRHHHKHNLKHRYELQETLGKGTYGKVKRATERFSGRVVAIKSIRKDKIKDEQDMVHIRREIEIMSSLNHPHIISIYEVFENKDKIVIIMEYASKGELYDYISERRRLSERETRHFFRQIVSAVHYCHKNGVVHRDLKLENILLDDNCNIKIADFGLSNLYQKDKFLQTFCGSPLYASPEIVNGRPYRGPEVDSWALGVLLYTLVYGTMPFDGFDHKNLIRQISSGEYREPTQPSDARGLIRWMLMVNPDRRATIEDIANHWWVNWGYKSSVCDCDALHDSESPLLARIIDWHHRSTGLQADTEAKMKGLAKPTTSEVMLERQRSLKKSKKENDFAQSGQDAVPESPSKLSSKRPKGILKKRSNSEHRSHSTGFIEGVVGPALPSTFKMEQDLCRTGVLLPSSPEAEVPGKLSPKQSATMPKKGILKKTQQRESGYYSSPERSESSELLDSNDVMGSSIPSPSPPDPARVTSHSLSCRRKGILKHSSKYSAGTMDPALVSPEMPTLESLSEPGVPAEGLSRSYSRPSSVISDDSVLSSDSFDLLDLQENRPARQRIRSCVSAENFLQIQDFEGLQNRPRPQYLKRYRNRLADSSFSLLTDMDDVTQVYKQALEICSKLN

Compound: COCCN[C@H]1CC[C@H](Nc2cc(-c3csc(NCC4(C#N)CCOCC4)n3)c(Cl)cn2)CC1
- Activity [1]: 100%
- Activity [2]: 100%
- Activity [3]: 100%
- GI50 (U-937): 2 nM
- Activity [4]: 86%
- F (Canis familiaris): 39.15%
- Activity [5]: 100%
- Activity [6]: 65%
- Activity [7]: 42%
- Activity [8]: 92%
- Activity [9]: 100%
- Activity [10]: 100%
- Activity [11]: 63%
- Activity [12]: 100%
- Activity [13]: 100%
- Activity [14]: 54%
- Activity [15]: 90%
- Activity [16]: 88%
- MRT last [17]: 4.69 h
- Activity [18]: 100%
